These results are taken from ChEMBL document CHEMBL1156179 (J Med Chem, 2010).

Assay [1] deals with Adenosine receptors; A1 & A3 (Homo sapiens) (UniProt P30542+P0DMS8). The experiment in a line: Selectivity ratio of Ki for human adenosine A1 receptor to Ki for human adenosine A3.
A further assay has as its target T1, Adenosine receptor A1 (Homo sapiens, UniProt P30542).
T1 sequence (P30542 whole entry): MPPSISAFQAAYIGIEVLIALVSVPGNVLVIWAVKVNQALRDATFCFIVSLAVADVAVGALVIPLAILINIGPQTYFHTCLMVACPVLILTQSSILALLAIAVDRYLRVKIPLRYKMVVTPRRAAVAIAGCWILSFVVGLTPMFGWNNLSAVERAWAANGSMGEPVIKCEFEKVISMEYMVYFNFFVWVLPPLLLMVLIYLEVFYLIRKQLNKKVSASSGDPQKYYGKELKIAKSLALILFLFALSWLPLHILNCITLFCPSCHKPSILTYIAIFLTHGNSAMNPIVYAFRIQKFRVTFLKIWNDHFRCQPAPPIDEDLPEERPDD
The experiment in a line: Displacement of [3H]CCPA from human cloned adenosine A1 receptor expressed in CHO cells. It is filed as cell-based. In a few lines:
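CHO membranes with hA1 receptor, from 1000g 4 min spin then 100000g 30 min. Incubated 3 h at 25 °C with 1 nM [3H]CCPA, 0.2 U/mL adenosine deaminase, 20 μg protein in 50 mM Tris/HCl pH 7.4 and graded compound. Nonspecific binding with 1 mM theophylline.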

The target in another assay is T2, Adenosine receptor A3 (Homo sapiens, UniProt P0DMS8).
T2 sequence (P0DMS8 whole entry): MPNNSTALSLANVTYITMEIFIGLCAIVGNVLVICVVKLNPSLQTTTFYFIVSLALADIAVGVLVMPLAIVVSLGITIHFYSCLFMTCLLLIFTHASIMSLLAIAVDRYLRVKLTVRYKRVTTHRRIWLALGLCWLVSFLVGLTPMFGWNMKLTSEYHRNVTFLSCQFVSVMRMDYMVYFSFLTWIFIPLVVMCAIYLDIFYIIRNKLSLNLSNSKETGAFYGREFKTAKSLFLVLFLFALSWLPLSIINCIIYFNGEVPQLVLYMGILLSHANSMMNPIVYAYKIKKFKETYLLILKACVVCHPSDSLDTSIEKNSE
Briefly: Displacement of [3H]NECA from human cloned adenosine A3 receptor expressed in CHO cells. In kind it is cell-based.

For another assay, the species on record is Homo sapiens. The experiment in a line: Selectivity ratio of Ki for human adenosine A2A receptor to Ki for human adenosine A3.
A further assay concerns the target Adenosine receptor A2a (Homo sapiens, UniProt P29274). Briefly: Displacement of [3H]NECA from human cloned adenosine A2a receptor expressed in CHO cells. In kind it is cell-based. In a few lines: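 hA2A-CHO membranes, prepared by two-step centrifugation, were incubated with 30 nM [3H]NECA, 50 μg protein and graded compound under the A1 binding conditions. Nonspecific binding with 100 μM R-PIA.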
Background: In a radioligand displacement assay an active substance lowers the binding of a labelled ligand.

The target of the next assay is T3, Adenosine receptor A2b (Homo sapiens, UniProt P29275).
T3 sequence (P29275 whole entry): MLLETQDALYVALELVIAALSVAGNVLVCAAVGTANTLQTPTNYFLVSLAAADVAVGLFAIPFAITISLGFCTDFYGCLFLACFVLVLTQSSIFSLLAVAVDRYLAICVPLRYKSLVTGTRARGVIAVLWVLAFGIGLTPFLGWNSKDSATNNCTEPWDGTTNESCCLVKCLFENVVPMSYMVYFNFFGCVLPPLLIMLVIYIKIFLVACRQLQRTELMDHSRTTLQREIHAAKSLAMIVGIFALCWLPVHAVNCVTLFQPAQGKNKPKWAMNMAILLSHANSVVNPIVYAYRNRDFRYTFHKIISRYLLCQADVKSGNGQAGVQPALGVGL
Briefly: Antagonist activity at human cloned adenosine A2b receptor expressed in CHO cells assessed as inhibition of NECA-stimulated cAMP accumulation. In kind it is functional, cell-based. In a few lines:
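Membranes from CHO cells with hA2B receptor, prepared by a single 30 min spin at 54000g and resuspended in 50 mM Tris/HCl pH 7.4, used fresh. Antagonist inhibition of NECA-stimulated adenylyl cyclase gave IC50 by Hill fit; Ki from Cheng–Prusoff.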

Adenosine receptor A2a, sequence (P29274 whole entry): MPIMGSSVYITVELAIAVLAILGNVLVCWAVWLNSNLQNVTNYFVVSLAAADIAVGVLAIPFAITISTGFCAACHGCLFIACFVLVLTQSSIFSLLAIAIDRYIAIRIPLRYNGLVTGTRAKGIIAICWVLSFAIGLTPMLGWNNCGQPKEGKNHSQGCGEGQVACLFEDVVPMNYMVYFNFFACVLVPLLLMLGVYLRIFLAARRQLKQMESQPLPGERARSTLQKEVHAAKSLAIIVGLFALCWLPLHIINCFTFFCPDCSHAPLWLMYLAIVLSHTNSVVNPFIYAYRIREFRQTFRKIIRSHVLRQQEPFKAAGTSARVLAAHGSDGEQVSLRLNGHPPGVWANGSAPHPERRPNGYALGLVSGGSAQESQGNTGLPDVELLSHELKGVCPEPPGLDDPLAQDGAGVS

For the compound `Cn1cc2c(nc(NC(=O)c3ccccc3)n3nc(-c4ccc(Br)cc4)nc23)n1`, the Ratio Ki was > 5730 in assay [1] and > 19100 in the assay filed under Homo sapiens. Also, the Ki on Adenosine receptor A1 is > 30 µM; at Adenosine receptor A3, 0.00524 µM; on Adenosine receptor A2a, > 100 µM; on Adenosine receptor A2b, > 10 µM.
For the compound `Cn1cc2c(nc(N)n3nc(-c4ccc(Cl)cc4)nc23)n1`, the Ratio Ki turned out to be 67.1 in assay [1] and 27.9 in the assay listed under Homo sapiens. Further, the Ki at Adenosine receptor A1 is 4.86 µM; at Adenosine receptor A3, 0.0724 µM; at Adenosine receptor A2a, 2.02 µM; at Adenosine receptor A2b, > 10 µM.
Take `COc1ccc(-c2nc3c4cn(C)nc4nc(NC(=O)c4ccccc4)n3n2)cc1`: the Ratio Ki in assay [1] was > 14300; in the assay filed under Homo sapiens, > 47600. For the same compound, the Ki was > 30 µM on Adenosine receptor A1, 0.0021 µM at Adenosine receptor A3, > 100 µM at Adenosine receptor A2a and > 10 µM at Adenosine receptor A2b.
As to `Cn1cc2c(nc(NC(=O)c3ccccc3)n3nc(-c4ccc(F)cc4)nc23)n1`, the Ratio Ki in assay [1] was 738; in the assay listed under Homo sapiens it was > 29200. Besides, the Ki is 2.53 µM at Adenosine receptor A1, 0.00343 µM on Adenosine receptor A3, > 100 µM at Adenosine receptor A2a and > 10 µM at Adenosine receptor A2b.
Consider `CCn1cc2c(nc(N)n3nc(-c4ccc(Cl)cc4)nc23)n1`, for which the Ratio Ki in assay [1] is 22.9; in the assay listed under Homo sapiens, 12.3. Further, the Ki at Adenosine receptor A1 was 1.57 µM; on Adenosine receptor A3, 0.0687 µM; on Adenosine receptor A2a, 0.843 µM; on Adenosine receptor A2b it was > 10 µM.

What is called Ki is the dissociation constant of the complex between target and ligand, obtained from inhibition or displacement.
